Reference: ChEMBL document CHEMBL1157028, “Synthesis and anti-inflammatory activity of novel (substituted)benzylidene acetone oxime ether derivatives: molecular modeling study” (Eur J Med Chem, 2010)

Experiments:
Rattus norvegicus [1] = assay: Antiinflammatory activity in Wistar rat assessed as inhibition of carrageenan-induced paw edema at equimolar ip dose relative […] diclofenac sodium administered 1 hr before carrageenan challenge measured after 3 hrs relative to control; type: functional
How it was run: (§1)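 Wistar rats (100–120 g), 5 per group, were dosed ip either at equimolar […] or at three graded doses to derive ED50. Vehicle-only rats served as controls. After 1 h, 0.05 mL 1% carrageenin in saline (made 24 h earlier) was injected subplantar into the right hind paw and saline into the left. At 3 h, rats were killed and both paws cut and weighed. Right-over-left % weight increase gave % oedema reduction versus control.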

Rattus norvegicus [2] = assay: Antiinflammatory activity in Wistar rat assessed as inhibition of carrageenan-induced paw edema at 30 mg/kg, ip administered 1 hr before carrageenan challenge measured after 3 hrs relative to control; type: functional; conditions: route intraperitoneal; how it was run: as §1
Rattus norvegicus [3] = assay: Antiinflammatory activity in Wistar rat assessed as inhibition of carrageenan-induced paw edema at 75 mg/kg, ip administered 1 hr before carrageenan challenge measured after 3 hrs relative to control; type: functional; conditions: route intraperitoneal; how it was run: as §1
Rattus norvegicus [4] = assay: Antiinflammatory activity in Wistar rat assessed as inhibition of carrageenan-induced paw edema at 45 mg/kg, ip administered 1 hr before carrageenan challenge measured after 3 hrs relative to control; type: functional; conditions: route intraperitoneal; how it was run: as §1
Rattus norvegicus [5] = assay: Antiinflammatory activity in ip dosed Wistar rat assessed as inhibition of carrageenan-induced paw edema administered 1 hr before carrageenan challenge measured after 3 hrs relative to control; type: functional; how it was run: as §1
Mus musculus [6] = assay: Analgesic activity in Swiss albino mouse assessed as inhibition of acetic acid-induced writhing at 45 mg/kg, po administered 2 hrs before acetic acid challenge measured after 20 mins relative to control; type: functional
How it was run: (§2)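 Swiss albino mice of either sex (20–25 g), in groups of 6, were housed at 22 ± 2 °C on a 12 h light/dark cycle. Drug was given orally and vehicle alone to negative controls. After 2 h, 0.2 mL 3% acetic acid was injected ip. Writhes were counted over 20 min, and % reduction in writhe number versus the control group was calculated.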

Mus musculus [7] = assay: Analgesic activity in Swiss albino mouse assessed as inhibition of acetic acid-induced writhing at 100 mg/kg, po administered 2 hrs before acetic acid challenge measured after 20 mins relative to control; type: functional; how it was run: as §2
Rattus norvegicus [8] = assay: Gastrointestinal toxicity in Wistar rat assessed as length of elongated ulcer at equimolar po dose relative […] diclofenac sodium qd for 5 days measured after 10 hrs last post dose; type: organism-based; conditions: in vivo
How it was run: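 Rats, 5 per group, were given oral equimolar doses ([…]) daily for 5 days. They were killed by ether overdose 10 h after the last dose. Stomachs were rinsed with saline, opened along the greater curvature and examined under a ×10 hand lens. Ulcer number and summed ulcer length were recorded per animal, and the mean was taken as ulcer index.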

[9] = Acute toxicity in ip dosed Wistar rat assessed as mortality after 24 hrs; type: organism-based; conditions: in vivo
[10] = Therapeutic index, ED50 for antiinflammatory activity to LD50 for acute toxicity in Wistar rat; conditions: read-out: TI
Rattus norvegicus [11] = assay: Antiinflammatory activity in Wistar rat assessed as inhibition of carrageenan-induced paw edema at 50 mg/kg, ip administered 1 hr before carrageenan challenge measured after 3 hrs relative to control; type: functional; conditions: route intraperitoneal; how it was run: as §1
Mus musculus [12] = assay: Analgesic activity in Swiss albino mouse assessed as inhibition of acetic acid-induced writhing at 50 mg/kg, po administered 2 hrs before acetic acid challenge measured after 20 mins relative to control; type: functional; how it was run: as §2
Rattus norvegicus [13] = assay: Antiinflammatory activity in Wistar rat assessed as inhibition of carrageenan-induced paw edema at […], ip administered 1 hr before carrageenan challenge measured after 3 hrs relative to control; type: functional; how it was run: as §1
Rattus norvegicus [14] = assay: Antiinflammatory activity in Wistar rat assessed as inhibition of carrageenan-induced paw edema at 37 mg/kg, ip administered 1 hr before carrageenan challenge measured after 3 hrs relative to control; type: functional; conditions: route intraperitoneal; how it was run: as §1
Mus musculus [15] = assay: Analgesic activity in Swiss albino mouse assessed as inhibition of acetic acid-induced writhing at 37 mg/kg, po administered 2 hrs before acetic acid challenge measured after 20 mins relative to control; type: functional; how it was run: as §2

Structure (SMILES) | inhibition (INH) (Rattus norvegicus [1]) [%] | further results
CCOC(=O)C(C)O/N=C(C)/C=C/c1ccc(Cl)cc1 (centres undefined) | 44.52 | –
CC(/C=C/c1ccc(Cl)cc1)=N\OC(C)C(=O)O (centres undefined) | 66.7 | inhibition in vivo at 30 mg/kg (Rattus norvegicus [2]): 45.1%; inhibition in vivo at 75 mg/kg (Rattus norvegicus [3]): 75.2%; inhibition in vivo at 45 mg/kg (Rattus norvegicus [4]): 66.7%; ED50 (Rattus norvegicus [5]): 29.9 mg/kg; inhibition in vivo at 45 mg/kg (Mus musculus [6]): 20.3%; inhibition in vivo at 100 mg/kg (Mus musculus [7]): 39.1%; Activity (Rattus norvegicus [8]): 8.1 mm; LD50 at 24 h [9]: 745 mg/kg; selectivity ratio [10]: 24.9
COc1ccc(/C=C/C(C)=N/OCC(=O)Nc2ccc(OC)cc2)cc1 | 37.25 | –
CC(/C=C/c1ccccc1)=N\OCC(=O)NC(C)C | 30.93 | –
CC(/C=C/c1ccccc1)=N\OCC(=O)O | 45.62 | –
O=C([O-])Cc1ccccc1Nc1c(Cl)cccc1Cl.[Na+] [DICLOFENAC SODIUM] | – | inhibition in vivo at 30 mg/kg (Rattus norvegicus [2]): 46%; inhibition in vivo at 50 mg/kg (Rattus norvegicus [11]): 72.1%; inhibition in vivo at 75 mg/kg (Rattus norvegicus [3]): 80.2%; ED50 (Rattus norvegicus [5]): 30.6 mg/kg; inhibition in vivo at 50 mg/kg (Mus musculus [12]): 71.1%; Activity (Rattus norvegicus [8]): 7.9 mm; inhibition (INH) (Rattus norvegicus [13]): 72.13%
COc1ccc(/C=C/C(C)=N/OCC(=O)Nc2ccccc2)cc1 | 42.91 | –
COc1ccc(/C=C/C(C)=N/OCC(=O)O)cc1 | 7.35 | –
CC(/C=C/c1ccc(Cl)cc1)=N\OC(C)C(N)=O (centres undefined) | 57.54 | –
COc1ccc(/C=C/C(C)=N/OC(C)C(=O)O)cc1 (centres undefined) | 45.38 | –
CC(/C=C/c1ccccc1)=N\OCC(N)=O | 49.71 | –
CC(/C=C/c1ccccc1)=N\OCC(=O)NN | 29.01 | –
CC(/C=C/c1ccccc1)=N\OC(C)C(N)=O (centres undefined) | 63.23 | inhibition in vivo at 30 mg/kg (Rattus norvegicus [2]): 37.7%; inhibition in vivo at 75 mg/kg (Rattus norvegicus [3]): 69.1%; inhibition in vivo at 37 mg/kg (Rattus norvegicus [14]): 63.2%; ED50 (Rattus norvegicus [5]): 34.3 mg/kg; inhibition in vivo at 100 mg/kg (Mus musculus [7]): 82.5%; inhibition in vivo at 37 mg/kg (Mus musculus [15]): 53.6%; Activity (Rattus norvegicus [8]): 0.3 mm; LD50 at 24 h [9]: 745 mg/kg; selectivity ratio [10]: 20.1
CC(/C=C/c1ccc(Cl)cc1)=N\OCC(=O)NC(C)C | 28.49 | –
CC(/C=C/c1ccc(Cl)cc1)=N\OC(C)C(=O)NC(C)C (centres undefined) | 42.84 | –
CC(/C=C/c1ccc(Cl)cc1)=N\OCC(=O)Nc1ccc(Cl)cc1 | 40.89 | –
CC(/C=C/c1ccccc1)=N\OCC(=O)Nc1ccccc1 | 35.43 | –
CCOC(=O)C(C)O/N=C(C)/C=C/c1ccccc1 (centres undefined) | 33.2 | –
CC(/C=C/c1ccccc1)=N\OC(C)C(=O)NC(C)C (centres undefined) | 37.38 | –
COc1ccc(/C=C/C(C)=N/OCC(N)=O)cc1 | 38.21 | –

Structure (SMILES) | inhibition (INH) (Rattus norvegicus [1]) [%] | further results
CC(/C=C/c1ccc(Cl)cc1)=N\OC(C)C(=O)NN (centres undefined) | 43.49 | –
COc1ccc(NC(=O)CO/N=C(C)/C=C/c2ccc(Cl)cc2)cc1 | 48.16 | –
CC(/C=C/c1ccc(Cl)cc1)=N\OCC(=O)NN | 21.76 | –
COc1ccc(/C=C/C(C)=N/OC(C)C(=O)NC(C)C)cc1 (centres undefined) | 27.53 | –
CC(/C=C/c1ccc(Cl)cc1)=N\OCC(N)=O | 50.77 | –
CC(/C=C/c1ccccc1)=N\OC(C)C(=O)O (centres undefined) | 40.85 | –
CCOC(=O)CO/N=C(C)/C=C/c1ccccc1 | 29.76 | –
CCOC(=O)CO/N=C(C)/C=C/c1ccc(OC)cc1 | 22.14 | –
COc1ccc(/C=C/C(C)=N/OCC(=O)Nc2ccc(Cl)cc2)cc1 | 43.32 | –
CC(/C=C/c1ccc(Cl)cc1)=N\OCC(=O)O | 50.57 | –
COc1ccc(/C=C/C(C)=N/OCC(=O)NC(C)C)cc1 | 41.68 | –
COc1ccc(/C=C/C(C)=N/OC(C)C(N)=O)cc1 (centres undefined) | 58.53 | –
COc1ccc(NC(=O)CO/N=C(C)/C=C/c2ccccc2)cc1 | 49.64 | –
COc1ccc(/C=C/C(C)=N/OCC(=O)NN)cc1 | 24.44 | –
CCOC(=O)CO/N=C(C)/C=C/c1ccc(Cl)cc1 | 26.23 | –
CC(/C=C/c1ccccc1)=N\OCC(=O)Nc1ccc(Cl)cc1 | 28.66 | –
COc1ccc(/C=C/C(C)=N/OC(C)C(=O)NN)cc1 (centres undefined) | 38.76 | –
CCOC(=O)C(C)O/N=C(C)/C=C/c1ccc(OC)cc1 (centres undefined) | 21.66 | –
CC(/C=C/c1ccccc1)=N\OC(C)C(=O)NN (centres undefined) | 56.27 | –
CC(/C=C/c1ccc(Cl)cc1)=N\OCC(=O)Nc1ccccc1 | 29.45 | –
